Test results as given in publication PMC7771113 (International Journal for Parasitology: Drugs and Drug …, 2020).
Like-named read-outs stand apart in the source and are kept apart here.

Assays:
T. gondii = settings: cited from earlier work
[1] = tested on: histone H4 (lys16) acetylation in T. gondii; test: Western blot of histone H4 acetylation in treated tachyzoites; type: cell-based, Toxoplasma gondii; settings: 0,2 μM SAHA, 1 μM TST, 48 h
Summary of the method: (§1)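 Infected NDHF fibroblasts were treated for 48 h. Tachyzoites were released by 30G needle passage, pelleted at 2000 rcf for 10 min and filter-purified; 10^6 parasites were cryolysed with protease inhibitors. Primary antibodies, 1 h: H3 and acetyl-H3 Lys9/14 each 1:1000; H4 1:3000, acetyl-H4 Lys16 1:1000; α-tubulin 1:1000, acetylated α-tubulin 1:2000. Detection by HRP secondaries and ECL. Bands from three experiments were normalised to GAPDH, and acetylated/total ratios were computed.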

[2] = tested on: histone H3 (Lys 9/14) acetylation in T. gondii; test: Western blot of histone H3 acetylation in treated tachyzoites; type: cell-based, Toxoplasma gondii; settings: 0,2 μM SAHA, 1 μM TST, 48 h
Summary of the method: as §1

[3] = tested on: T. gondii ME49 strain (type II) tachyzoites; test: Effect on tachyzoites of the ME49 strain in NDHF fibroblasts; type: cell-based, Toxoplasma gondii; settings: 1 μM TST, 0.1 μM SAHA, 24 h
T. gondii RH tachyzoites = test: Fluorescence microscopy of cell division and apicoplast; type: cell-based, Toxoplasma gondii; settings: 1 μM TST, 0.1 μM SAHA, 24 h; for effect on apicoplast: ACP-YFP tachyzoites
Summary of the method: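 NDHF fibroblasts were infected with RH-ACP-YFP tachyzoites and treated for 24 h, then fixed 40 min in 4% formaldehyde/PBS and permeabilised 15 min in 0.5% Triton X-100. Staining used anti-SAG1 and rabbit anti-centrin1 (1:1000), Alexa secondaries (1:800) and Hoechst (0.5 μg/mL). Daughter budding was also examined in RH-infected cells with anti-IMC1 (1:1000). Imaging by confocal and SR-SIM; two independent experiments.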

[4] = Cytotoxicity assay in host cells; type: cell-based, Human; settings: human, NDHF fibroblasts; for CC50 at 48 h: NDHF CC50, 48h
[5] = tested on: T. gondii RH-ACP-YFP tachyzoite mitochondria; test: MitoTracker fluorescence analysis of parasite mitochondria; type: cell-based, Toxoplasma gondii; settings: 1 μM TST, 0.1 μM SAHA, 24 h
Summary of the method: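 NDHF fibroblasts infected with RH-ACP-YFP tachyzoites were treated for 24 h, then incubated with 50 nM MitoTracker Red CMXRos for 45 min. Mitochondrial membrane potential and partitioning were assessed by confocal and SR-SIM imaging. Two independent experiments.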

[6] = Cytotoxicity assay in host cells; type: cell-based; settings: mouse, primary microglial cultures (mixed astrocytes/microglia)
[7] = tested on: i. p. (intra peritoneal) macrophages; test: Cytotoxicity assay in host cells; type: cell-based, mouse; settings: read-out: Macrophages CC50; 48h
[8] = tested on: bradyzoites of the EGS strain; test: Activity against bradyzoites of the EGS strain in 96 h-infected NDHF fibroblasts; type: cell-based, Toxoplasma gondii; settings: 48 h; for proliferation or viability of bradyzoites: 1 and 5 μM TST, 0.1 μM SAHA
Summary of the method: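 Tachyzoites of the EGS strain expressing SAG1mCherry/BAG1sfGFP were grown in NDHF fibroblasts for 96 h, when bradyzoite conversion and spontaneous cyst formation are higher, then treated for 48 h. DMSO was at most 0.1% (v/v). Bradyzoites were imaged by fluorescence microscopy and fluorescence intensity was quantified. Two independent experiments; one-way ANOVA with Bonferroni test.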

T. gondii α-tubulin = test: Western blot of α-tubulin and acetylated α-tubulin in treated tachyzoites; type: cell-based, Toxoplasma gondii; settings: 1 μM TST, 0.1 μM SAHA, 48 h
Summary of the method: as §1

[9] = tested on: T. gondii RH strain (type I) tachyzoites; test: Antiproliferative assay, tachyzoites of RH strain in LLC-MK2 cells; type: cell-based; settings: Toxoplasma gondii
[10] = tested on: T. gondii EGS strain (atypical, I/III); test: Antiproliferative assay, tachyzoites of EGS strain; type: cell-based; settings: Toxoplasma gondii, 48 h, read-out: T. gondii EGS IC50
NDHF fibroblasts = test: Cytotoxicity assay in host cells; type: cell-based, Human
[11] = tested on: H4 acetylation in T. gondii; settings: ref Bougdour et al., 2009; cited from earlier work

Compound: COc1cccc(CC(=O)Nc2ccc(C(=O)NO)cc2)c1 [N-hydroxy-4-[2-(3-methoxyphenyl)acetamido]benzamid]
- IC50 (T. gondii; RH strain, ref Loeuillet et al., 2018): 0.35 µM

Compound: O=C(CCCCCCC(=O)Nc1ccccc1)NO [SAHA, Suberoylanilide Hydroxamic Acid]
- acetylation levels of H4 (lys16), rH4ac/rH4 [1]: modest increase
- acetylation levels of H3 (Lys 9/14), rH3ac/rH3 [2]: modest increase
- tachyzoite proliferation, ME49 strain [3]: inhibit tachyzoite proliferation significantly
- effect on cell division / daughter cell budding (T. gondii RH tachyzoites): masses of damaged parasites showing several centrosomes
- effect on apicoplast (T. gondii RH tachyzoites): apicoplast fragmentation
- CC50 at 48 h [4]: > 20 µM
- effect on parasite mitochondria (Mitotracker) [5]: mitochondrion fragmentation
- CC50 at 48 h [6]: > 20 µM
- CC50 [7]: 4.61 µM
- amount of bradyzoites in the culture ([8]; 0.2 μM SAHA): maintained the same amount of bradyzoites in the culture as in the control
- proliferation or viability of bradyzoites [8]: inhibited significantly

Compound: CN1CCc2c(c3ccccc3n2Cc2ccc(C(=O)NO)cc2)C1 [TST, Tubastatin A]
- acetylation levels of H4 (lys16), rH4ac/rH4 [1]: significant increase
- tubulin acetylation levels, ratio rTubac/rTub (T. gondii α-tubulin): no change
- acetylation levels of H3 (Lys 9/14), rH3ac/rH3 [2]: decrease below the levels of the untreated cells
- IC90 ([9]; LLC-MK2): 5 µM
- IC50 ([9]; LLC-MK2, 24 h): 0.019 ± 0.001 µM
- IC50 ([9]; LLC-MK2, 48 h, read-out: T. gondii RH IC50): 0.52 µM
- tachyzoite proliferation, ME49 strain [3]: inhibit tachyzoite proliferation significantly
- effect on cell division / daughter cell budding (T. gondii RH tachyzoites): formation of a rounded mass of parasites
- effect on apicoplast (T. gondii RH tachyzoites): Alteration at the apicoplast partition
- IC50 [10]: 0.29 µM
- CC50 at 120 h ([4]; CC50, NDHF fibroblasts, treatment for 120 h with higher concentrations (20–80 μM)): 29.9 µM
- CC50 at 48 h [4]: > 20 µM
- CC50 times higher than the IC50 obtained for T. gondii (NDHF fibroblasts; CC50 in NDHF after 120 h): 57 times
- selective index (NDHF fibroblasts; in different types of mammalian cells after 48 h of treatment): at least 20
- effect on parasite mitochondria (Mitotracker) [5]: reduction of the labeling intensity of mitochondria
- CC50 at 48 h [6]: > 20 µM
- CC50 [7]: 13.5 µM
- proliferation or viability of bradyzoites [8]: inhibited significantly

Compound: CCc1nc(N)nc(N)c1-c1ccc(Cl)cc1 [pyrimethamine]
- IC50 (T. gondii; read-out: IC50 against T. gondii, ref Dubar et al., 2011, Martins-Duarte, 2006): 0.12 µM

Compound: FR235222
- H4 acetylation [11]: increased H4 acetylation
